Assay results from ChEMBL document CHEMBL4808239, “Challenges of short substrate analogues as SARS-CoV-2 main protease inhibitors” (Bioorg Med Chem Lett, 2021).
Calls of active or inactive are those of the source. The rule behind the calls is not given here. Starred links: 1 amine or outer side, 2 acyl side, 3 side chain; linkers in the order of their positions; H or OH if unused. Non-standard residues stand in square brackets, D forms with d. Residues, ends and D or L forms follow the SMILES beside them. X1 = N#Cc1cc(C[C@H](N[*:1])C(=O)[*:2])ccn1; Tle = CC(C)(C)[C@H](N)C(=O)O; Thz = O=C(O)[C@@H]1CSCN1; Abu = CC[C@H](N)C(=O)O

Legend:
[1] = biological target: Replicase polyprotein 1ab (Severe acute respiratory syndrome coronavirus 2, UniProt P0DTD1); assay: Inhibition of SARS CoV-2 main protease using DABCYL-KTSAVLQ1SGFRKM-E(EDANS)-NH2 as substrate by FRET based assay
[2] = biological target: Replicase polyprotein 1ab (Severe acute respiratory syndrome coronavirus 2) (UniProt P0DTD1); assay: Binding affinity to SARS CoV-2 15N/2H-labeled main protease assessed as chemical pertubations at 100 uM by 15HSQC-NMR spectrum analysis
Summary of the method: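 Wild-type main protease, ¹⁵N/²H-labelled, expressed with His6 tag, Ni-NTA purified and tag-cleaved. [¹⁵N,¹H]-HSQC spectra recorded at 25 °C (600/800 MHz) with and without compound and overlaid to look for chemical shift changes.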

Structure (SMILES): CC(C)C[C@@H]1NC(=O)[C@H](C(C)C)NC(=O)[C@H](C(C)C)NC(=O)[C@@H]2CSC(=N2)c2cc(ccn2)C[C@@H](C(N)=O)NC(=O)[C@H](CCC(=O)O)NC1=O
- IC50 [1]: > 100 µM

Structure (SMILES): CC(C)C[C@@H]1NC(=O)[C@H](C(C)C)NC(=O)[C@@H]2CSC(=N2)c2cc(ccn2)C[C@@H](C(N)=O)NC(=O)[C@H](CO)NC(=O)[C@H](CCC(N)=O)NC1=O
- IC50 [1]: > 100 µM

Structure (SMILES): CC(C)C[C@@H]1NC(=O)[C@H](C(C)C)NC(=O)[C@H](C)NC(=O)[C@H](C)NC(=O)[C@@H]2CSC(=N2)c2cc(ccn2)C[C@@H](C(N)=O)NC(=O)[C@H](C)NC(=O)[C@H](CCC(N)=O)NC1=O
- Activity [2]: inactive

Structure (SMILES): CC(C)C[C@@H]1NC(=O)[C@H](C(C)C)NC(=O)[C@H](C)NC(=O)[C@H](C)NC(=O)[C@@H]2CSC(=N2)c2cc(ccn2)C[C@@H](C(N)=O)NC(=O)[C@H](C)NC(=O)[C@H](CC(N)=O)NC1=O
- IC50 [1]: > 100 µM

Structure (SMILES): CC(C)C[C@H](NC(=O)[C@@H](NC(=O)[C@H](C)NC(=O)[C@H](C)NC(=O)[C@@H]1CSCN1)C(C)C)C(=O)N[C@@H](CCC(N)=O)C(=O)N[C@@H](C)C(=O)N[C@@H](Cc1ccnc(C#N)c1)C(N)=O (H-[Thz]AAVLQA[X1]-NH2)
- IC50 [1]: > 100 µM

Structure (SMILES): CC(C)C[C@@H]1NC(=O)[C@H](CCCNC(=N)N)NC(=O)[C@H](C)NC(=O)[C@@H]2CSC(=N2)c2cc(ccn2)C[C@@H](C(N)=O)NC(=O)[C@H](CCC(=O)O)NC1=O
- IC50 [1]: > 100 µM

Structure (SMILES): CC(C)C[C@@H]1NC(=O)[C@H](C(C)C)NC(=O)[C@H](C(C)C)NC(=O)[C@@H]2CSC(=N2)c2cc(ccn2)C[C@@H](C(N)=O)NC(=O)[C@H](CCC(N)=O)NC1=O
- Activity [2]: inactive

Structure (SMILES): CC[C@H](NC(C)=O)C(=O)N[C@H](C(=O)N[C@@H](CC(C)C)C(=O)N[C@@H](CCC(N)=O)C(N)=O)C(C)(C)C (Ac-[Abu][Tle]LQ-NH2)
- IC50 [1]: > 100 µM
